Test results taken from ChEMBL document CHEMBL4190192, “Interaction of 7-Alkoxycoumarins with the Aryl Hydrocarbon Receptor” (J Nat Prod, 2017).

target: T1, Aryl hydrocarbon receptor (Homo sapiens, UniProt P35869); assay: Agonist activity at AhR (unknown origin) expressed in mouse H1L1.1c2 cells at 1 to 100 uM after 8 to 10 hrs by luciferase reporter gene assay; format: cell-based
T1 sequence (P35869 whole entry): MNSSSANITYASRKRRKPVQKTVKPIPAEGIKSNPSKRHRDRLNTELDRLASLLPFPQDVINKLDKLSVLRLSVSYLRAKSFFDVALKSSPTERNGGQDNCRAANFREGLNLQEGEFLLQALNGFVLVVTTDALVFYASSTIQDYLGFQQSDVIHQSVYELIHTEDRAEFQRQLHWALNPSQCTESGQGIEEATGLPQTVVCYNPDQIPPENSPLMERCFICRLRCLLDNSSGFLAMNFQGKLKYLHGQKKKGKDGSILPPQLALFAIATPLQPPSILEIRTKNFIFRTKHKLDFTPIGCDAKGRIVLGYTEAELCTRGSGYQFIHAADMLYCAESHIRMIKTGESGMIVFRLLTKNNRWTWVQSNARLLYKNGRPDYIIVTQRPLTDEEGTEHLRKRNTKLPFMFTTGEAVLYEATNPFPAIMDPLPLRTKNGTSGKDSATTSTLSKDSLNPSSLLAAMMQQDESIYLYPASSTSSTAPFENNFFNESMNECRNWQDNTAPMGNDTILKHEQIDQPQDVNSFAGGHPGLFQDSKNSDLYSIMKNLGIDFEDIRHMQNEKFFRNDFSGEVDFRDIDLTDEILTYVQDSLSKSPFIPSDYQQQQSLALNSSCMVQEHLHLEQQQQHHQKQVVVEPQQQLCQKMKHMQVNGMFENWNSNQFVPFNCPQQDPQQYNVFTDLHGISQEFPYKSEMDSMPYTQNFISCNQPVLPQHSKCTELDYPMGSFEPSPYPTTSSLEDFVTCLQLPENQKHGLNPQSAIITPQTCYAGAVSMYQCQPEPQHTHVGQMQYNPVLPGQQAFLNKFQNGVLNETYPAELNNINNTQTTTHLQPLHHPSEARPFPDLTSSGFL
Procedure, shortened: (§1)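 AhR luciferase reporter cells were grown and treated with compounds at three concentrations (1, 10 and 100 μM). The reference ligand FICZ was run at 1 μM. The read-out was luciferase activity. Data are given as mean ± SD, with significance at P < 0.05, < 0.01 and < 0.001.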

Row | Activity | SMILES
1 | Not Active | COc1cc(/C=C/C(=O)O)ccc1OC/C=C(\C)CCC=C(C)C
2 | Not Active | CC(C)=CCC/C(C)=C/COc1ccc2ccc(=O)oc2c1
3 | Not Active | CC(C)CCOc1ccc2ccc(=O)oc2c1
4 | Not Active | C=CCOc1ccc2ccc(=O)oc2c1 [7-ALLYLOXYCOUMARIN]
5 | Not Active | CCCOc1ccc2ccc(=O)oc2c1 [7-PROPOXYCOUMARIN]
6 | Not Active | CCOc1ccc2ccc(=O)oc2c1 [ETHOXYCOUMARIN]
7 | Not Active | COc1ccc2ccc(=O)oc2c1 [HERNIARIN]
8 | Not Active | O=c1ccc2ccc(O)cc2o1 [UMBELLIFERONE]

target: T1, Aryl hydrocarbon receptor; assay: Agonist activity at AhR (unknown origin) expressed in mouse H1L1.1c2 cells after 8 to 10 hrs by luciferase reporter gene assay; format: cell-based; procedure, shortened: as §1

Row | Activity | SMILES
9 | Dose-dependent effect | CC(C)=CCOc1ccc2ccc(=O)oc2c1 [7-PRENYLOXYCOUMARIN]
10 | Dose-dependent effect | COc1cc(/C=C/C(=O)O)ccc1OCC=C(C)C [BOROPINIC ACID]

target: T1, Aryl hydrocarbon receptor; assay: Agonist activity at AhR (unknown origin) expressed in mouse H1L1.1c2 cells at 100 uM after 8 to 10 hrs by luciferase reporter gene assay; format: cell-based

Row | Activity | SMILES
11 | Active | CC(C)(C)COc1ccc2ccc(=O)oc2c1
12 | Active | CCC#CCOc1ccc2ccc(=O)oc2c1 [7-(2-PENTYNYLOXY)COUMARIN]
13 | Active | C/C=C/COc1ccc2ccc(=O)oc2c1 [(E)-7-(2-BUTENYLOXY)COUMARIN]

target: T1, Aryl hydrocarbon receptor; assay: Antagonist activity at AhR (unknown origin) expressed in mouse H1L1.1c2 cells assessed as inhibition of FICZ-induced AhR activation at 1 to 100 uM after 8 to 10 hrs by luciferase reporter gene assay; format: cell-based

Row | inhibition (INH) | SMILES
14 | Not Active | COc1cc(/C=C/C(=O)O)ccc1OC/C=C(\C)CCC=C(C)C
15 | Not Active | CC(C)=CCC/C(C)=C/COc1ccc2ccc(=O)oc2c1
16 | Not Active | CC(C)(C)COc1ccc2ccc(=O)oc2c1
17 | Not Active | CC(C)CCOc1ccc2ccc(=O)oc2c1
18 | Not Active | CCC#CCOc1ccc2ccc(=O)oc2c1 [7-(2-PENTYNYLOXY)COUMARIN]
19 | Not Active | C=CCOc1ccc2ccc(=O)oc2c1 [7-ALLYLOXYCOUMARIN]
20 | Not Active | CC(C)=CCOc1ccc2ccc(=O)oc2c1 [7-PRENYLOXYCOUMARIN]
21 | Active | CCCOc1ccc2ccc(=O)oc2c1 [7-PROPOXYCOUMARIN]
22 | Not Active | C/C=C/COc1ccc2ccc(=O)oc2c1 [(E)-7-(2-BUTENYLOXY)COUMARIN]
23 | Not Active | COc1cc(/C=C/C(=O)O)ccc1OCC=C(C)C [BOROPINIC ACID]
24 | Not Active | CCOc1ccc2ccc(=O)oc2c1 [ETHOXYCOUMARIN]
25 | Not Active | COc1ccc2ccc(=O)oc2c1 [HERNIARIN]
26 | Not Active | O=c1ccc2ccc(O)cc2o1 [UMBELLIFERONE]
